The values below come from ChEMBL document CHEMBL4261601, “Discovery and lead identification of quinazoline-based BRD4 inhibitors” (Bioorg Med Chem Lett, 2018).

Usually Kd stands for a measure of binding affinity in units of concentration. By half-life is commonly meant the time in which the quantity being followed falls by half. As usually defined, the AUC(0-inf) is the area under the concentration-time curve extrapolated to infinity. A lower AUC(0-inf) goes with low exposure. In general, Cmax refers to the highest concentration seen after dosing. As usually defined, the clearance is a measure of how efficiently the substance is removed, as volume per time. A high value points to a high capacity for elimination. What is called IC50 is the midpoint of a concentration-inhibition curve. High values mean lower potency, low ones higher potency.

Data set [1] deals with T1, Bromodomain-containing protein 4 (Homo sapiens, UniProt O60885). Kind of data set: Displacement of biotinylated acetylated peptide from recombinant human partial length BRD4 long isoform bromodomain 1/2 (N44 to E460 residues) expressed in Escherichia coli BL21 measured after 1 hr by Bromoscan method.
Data set [2] in a line: Half life in CD-1 mouse at 10 mg/kg, po. In kind it is ADME, organism-based. Particulars: in vivo. In a few lines:
(§1)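 CD-1 mice (n = 3) received a single oral dose of 10 mg/kg. Plasma drug levels were followed over time to derive AUC0–∞, t1/2 and oral bioavailability (F%), the last relative to the iv arm.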

The nature of data set [3]: (§2) AUC (0 to infinity) in CD-1 mouse at 10 mg/kg, po. It is filed as ADME, organism-based. Also noted: dose 10 mg/kg, time infinity, route oral. The following applies: CD-1, mouse, in vivo. The essentials: as §1
The nature of data set [4]: Half life in CD-1 mouse at 2 mg/kg, iv. The following applies: in vivo. In kind it is ADME, organism-based.
Data set [5] concerns Mus musculus. Kind of data set: Cmax in CD-1 mouse at 2 mg/kg, iv measured after 5 mins. In kind it is ADME, organism-based. Also noted: dose 2 mg/kg, route intravenous. Particulars: in vivo.
A short description of data set [6]: AUC (0 to infinity) in CD-1 mouse at 2 mg/kg, iv. In kind it is ADME, organism-based. The following applies: in vivo. Also noted: dose 2 mg/kg, time infinity, route intravenous.
A short description of data set [7]: Volume of distribution at steady state in CD-1 mouse at 2 mg/kg, iv measured. In kind it is ADME, organism-based. Particulars: in vivo, read-out: Vdss.
Data set [8] can be described thus: Plasma clearance in CD-1 mouse at 2 mg/kg, iv. In kind it is ADME, organism-based.
For data set [9], the system named is Mus musculus. Kind of data set: Oral bioavailability in CD-1 mouse at 10 mg/kg. It is filed as ADME, organism-based. Particulars: in vivo. In a few lines:
as §1

Another data set has as its system MV4-11. Kind of data set: Cytotoxicity against human MV411 cells after 72 hrs by CellTiter-Glo assay. In kind it is functional, cell-based. Particulars: MV4-11, 72 h.
In data set [10] the target is T2, Bromodomain-containing protein 2 (Homo sapiens, UniProt P25440). Kind of data set: Displacement of biotinylated acetylated peptide from recombinant human partial length BRD2 isoform 1 bromodomain 1 (K71 to N194 residues) expressed in Escherichia coli BL21 measured after 1 hr by Bromoscan method.
The target in data set [11] is T2, Bromodomain-containing protein 2. The experiment in a line: Displacement of biotinylated acetylated peptide from recombinant human partial length BRD2 isoform 1 bromodomain 1/2 (K71 to D455 residues) expressed in Escherichia coli BL21 measured after 1 hr by Bromoscan method.
Data set [12] has the same target. The experiment in a line: Displacement of biotinylated acetylated peptide from recombinant human partial length BRD2 isoform 1 bromodomain 2 (E348 to D455 residues) expressed in Escherichia coli BL21 measured after 1 hr by Bromoscan method.
In data set [13] the target is T3, Bromodomain-containing protein 3 (Homo sapiens, UniProt Q15059). Kind of data set: Displacement of biotinylated acetylated peptide from recombinant human partial length BRD3 bromodomain 1 (P24 to E144 residues) expressed in Escherichia coli BL21 measured after 1 hr by Bromoscan method.
Data set [14] concerns the target T3, Bromodomain-containing protein 3. Kind of data set: Displacement of biotinylated acetylated peptide from recombinant human partial length BRD3 bromodomain 1/2 (P24 to P416 residues) expressed in Escherichia coli BL21 measured after 1 hr by Bromoscan method.
For data set [15] the target is unchanged. The experiment in a line: Displacement of biotinylated acetylated peptide from recombinant human partial length BRD3 bromodomain 2 (G306 to P416 residues) expressed in Escherichia coli BL21 measured after 1 hr by Bromoscan method.
For data set [16], the target named is T1, Bromodomain-containing protein 4. The experiment in a line: Displacement of biotinylated acetylated peptide from recombinant human partial length BRD4 long isoform bromodomain 1 (N44 to E168 residues) expressed in Escherichia coli BL21 measured after 1 hr by Bromoscan method.
Data set [17] has the same target. Kind of data set: Displacement of biotinylated acetylated peptide from recombinant human partial length BRD4 long isoform bromodomain 2 (K333 to E460 residues) expressed in Escherichia coli BL21 measured after 1 hr by Bromoscan method.
Data set [18] has as its target T4, Bromodomain testis-specific protein (Homo sapiens, UniProt Q58F21). Kind of data set: Displacement of biotinylated acetylated peptide from recombinant human partial length BRDT isoform b bromodomain 1 (N21 to E137 residues) expressed in Escherichia coli BL21 measured after 1 hr by Bromoscan method.
For data set [19], the target named is T4, Bromodomain testis-specific protein. The experiment in a line: Displacement of biotinylated acetylated peptide from recombinant human partial length BRDT isoform b bromodomain 1/2 (N21 to E382 residues) expressed in Escherichia coli BL21 measured after 1 hr by Bromoscan method.
Data set [20] shares this target. Kind of data set: Displacement of biotinylated acetylated peptide from recombinant human partial length BRDT isoform b bromodomain 2 (K250 to E382 residues) expressed in Escherichia coli BL21 measured after 1 hr by Bromoscan method.
In data set [21] the test system is Mus musculus. The data set is described as §2. It is filed as ADME, organism-based. Also noted: dose 10 mg/kg, time infinity, route oral. Particulars: mouse, in vivo, BLD = below limit of detection. The essentials:
as §1

T3 sequence (Q15059 whole entry, the tested form may be a part): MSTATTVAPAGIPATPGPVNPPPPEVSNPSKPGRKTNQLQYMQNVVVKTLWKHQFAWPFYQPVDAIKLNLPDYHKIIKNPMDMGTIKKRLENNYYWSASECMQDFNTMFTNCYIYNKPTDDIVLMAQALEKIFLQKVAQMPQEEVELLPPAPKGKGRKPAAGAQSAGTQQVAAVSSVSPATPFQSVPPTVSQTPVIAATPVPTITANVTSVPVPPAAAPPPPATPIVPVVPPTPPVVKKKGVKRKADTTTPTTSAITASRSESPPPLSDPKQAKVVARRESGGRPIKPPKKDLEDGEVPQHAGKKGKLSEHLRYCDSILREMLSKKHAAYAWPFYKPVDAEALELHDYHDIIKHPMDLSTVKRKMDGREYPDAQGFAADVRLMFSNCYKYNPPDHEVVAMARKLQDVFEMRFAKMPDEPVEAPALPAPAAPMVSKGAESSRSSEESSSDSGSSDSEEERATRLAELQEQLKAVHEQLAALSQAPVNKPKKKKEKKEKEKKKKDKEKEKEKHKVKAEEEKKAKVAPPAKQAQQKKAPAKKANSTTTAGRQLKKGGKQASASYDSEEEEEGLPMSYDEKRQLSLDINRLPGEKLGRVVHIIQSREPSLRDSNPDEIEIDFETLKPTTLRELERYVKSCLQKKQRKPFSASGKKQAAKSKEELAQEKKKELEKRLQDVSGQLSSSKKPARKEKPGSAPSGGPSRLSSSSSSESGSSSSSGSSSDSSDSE
T2 sequence (P25440 whole entry, the tested form may be a part, canonical isoform): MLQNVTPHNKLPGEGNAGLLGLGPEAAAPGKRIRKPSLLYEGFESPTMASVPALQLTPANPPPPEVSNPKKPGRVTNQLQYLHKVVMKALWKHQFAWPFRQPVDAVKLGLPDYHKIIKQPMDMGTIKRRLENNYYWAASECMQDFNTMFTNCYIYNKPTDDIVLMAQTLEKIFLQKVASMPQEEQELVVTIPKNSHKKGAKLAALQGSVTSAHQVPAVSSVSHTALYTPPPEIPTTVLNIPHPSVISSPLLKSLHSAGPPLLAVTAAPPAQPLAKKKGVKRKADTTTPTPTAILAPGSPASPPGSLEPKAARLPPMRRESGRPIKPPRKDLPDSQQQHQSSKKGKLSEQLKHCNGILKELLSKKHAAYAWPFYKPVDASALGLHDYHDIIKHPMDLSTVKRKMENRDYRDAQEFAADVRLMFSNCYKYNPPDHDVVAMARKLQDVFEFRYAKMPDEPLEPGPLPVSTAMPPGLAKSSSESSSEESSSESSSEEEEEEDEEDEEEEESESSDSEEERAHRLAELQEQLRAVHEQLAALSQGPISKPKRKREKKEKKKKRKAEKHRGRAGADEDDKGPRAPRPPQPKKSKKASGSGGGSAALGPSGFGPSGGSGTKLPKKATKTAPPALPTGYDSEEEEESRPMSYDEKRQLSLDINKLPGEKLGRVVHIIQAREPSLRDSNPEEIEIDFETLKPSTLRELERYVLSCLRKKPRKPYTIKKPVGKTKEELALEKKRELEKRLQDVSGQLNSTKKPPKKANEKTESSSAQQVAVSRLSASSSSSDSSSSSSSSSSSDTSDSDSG

For the compound `Cc1noc(C)c1-c1ccc2nc(-c3cnn(CCO)c3)nc(N3CCOCC3c3ccccc3)c2c1` (stereo not drawn), the Kd in [1] is 66 nM. For the same compound, the half-life in [2] is 2.1 h; in data set [4], 3.1 h. Also, the results for the AUC(0-inf) in [3] and in data set [6] were 4490 ng·h/mL and 1760 ng·h/mL, respectively. In the data set on Mus musculus [5], this compound yielded a Cmax of 1690 ng/mL. Besides, in data set [7], the Vd is 1.7 L/kg. This compound also had a clearance in data set [8] of 19.8 mL/min/kg. The same compound had a F in the data set on Mus musculus [9] of 51%.

Regarding `CN(C)CCN1CCN(c2nc(NCc3cccc(Cl)c3)c3cc(-c4ccc(=O)n(C)c4)ccc3n2)CC1`, the Kd in [1] was 44 nM; in [10], 33 nM; in data set [11], 27 nM; in data set [12] it was 24 nM; in data set [13], 21 nM; in data set [14] it was 20 nM. Also, the dissociation constant Kd in data set [15] is 21 nM; in [16], 18 nM; in data set [17], 50 nM; in data set [18] it was 20 nM; in data set [19], 67 nM; in data set [20], 160 nM. The same compound came in with a concentration for half-maximal inhibition (IC50) in the data set with MV4-11 of 540 nM. Also, the AUC result in the data set on Mus musculus [21] was “Bld”.
